The list is not random: actives were taken first. Their share in the collection is about 27%.
Rev-RRE block: HIV-1 Rev-RRE binding inhibitors, primary screen, biochemical, FRET, protein-RNA interaction. inhibition, % at 8 µM. 0.79% of 97,000 active. P05866. Rev peptide-RRE RNA binding;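 active means inhibition above the screen-wide mean plus 3 SD, cut at about 35% in these data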;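 further: 0% = median DMSO wells and 100% = median Neomycin B control wells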
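Test system: labelled RRE RNA duplex and labelled Rev peptide. Times: 5 min compound–RNA preincubation, then 15 min with peptide, 25 °C. Doses: single-dose 8 µM. Measured by: FRET, excitation 480 nm, emission 540 nm donor and 671 nm acceptor. Measure: % inhibition of FRET ratio versus controls.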
CYP2C9 activ: human CYP2C9 activators, primary screen, biochemical, luminescence; 1.4% of 96,000 active; recombinant CYP2C9, luciferin-H conversion; hits give high values; factor 1 = untreated enzyme, 0 = blocked; activation factor at 5 µM;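 active means activation factor of 2 or more for CYP2C9 at a 5 µM dose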;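 further: 0 = sulfaphenazole-blocked wells and 1 = vehicle-only wells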
CYP2C19 inhib: blockers of cytochrome P450 2C19 activity – biochemical, luminescence, ADME assay, primary screen; CYP2C19 Supersomes, luciferin-H EGE luminescence, 30 min; inhibition, % at 5 µM; 21% of 96,000 active; AID 778, 2007;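 active means CYP2C19 inhibition above a set limit at 5 µM in the primary screen, cut at about 50% in these data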;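 further: plate controls were negative control wells for no effect and 2.5 mM tranylcypromine positive control for full effect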
CYP2C19 act: human CYP2C19 activators, primary screen, biochemical, luminescence; Cytochrome P450 2C19 (Homo sapiens), P33261; recombinant CYP2C19, luciferin-H EGE luminescence; hits give high values; 0 = fully inhibited enzyme, 1 = untreated enzyme; activation factor at 5 µM; 96,000 tested, under 10 active;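 active means activation factor of at least 2 at 5 µM in the primary screen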;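 further: 0 = wells with 2.5 mM tranylcypromine and 1 = vehicle-only wells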
CYP2C9 inh: blockers of cytochrome P450 2C9 activity – biochemical, luminescence, ADME assay, primary screen | P11712 | CYP2C9 Supersomes, luciferin-H conversion | inhibition, % at 5 µM | 20% of 96,000 active | AID 777, 2007;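 active means blocking of liver enzyme CYP2C9 beyond about 50% at 5 µM, limit read from the data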
Cav3 T inh: Cav3.2 calcium influx blockers – cell-based, Fluo-4 calcium fluorescence, FDSS, MLSMR library, primary screen. Cav3.2-expressing cells; hits give low values. B-score at 10 µM. Voltage-dependent T-type calcium channel subunit alpha-1H (Homo sapiens), O95180. 4% of 100,000 active;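 active means single-dose well whose peak fluorescence ratio is a statistical outlier from its plate by either plate-standardised score or position-corrected B-score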
Starred values were filed as active, the others as inactive; · = no result given; [ ] = remark or other dose.

SMILES	Rev-RRE block	CYP2C9 activ	CYP2C19 inhib	CYP2C19 act	CYP2C9 inh	Cav3 T inh
COc1ccc(NC(=S)NCc2ccco2)c(OC)c1	7.1	0.6	81.0*	0.2	36.1	-0.148
CCCCCCNC(=O)N1C/C=C\C(c2ccc(OC)cc2)N(Cc2ccc(F)cc2)C(=O)C1 (configuration not stated)	·	·	·	·	·	-0.119
CC1CCN(C(=O)c2ccc3c(c2)OCCO3)CC1	6.9	1	43.8	0.6	3.5	-0.0815
Cc1ccc(C2C=C(c3ccccc3OC(F)F)Nc3ncnn32)cc1 (configuration not stated)	·	0.3	35.8	0.6	66.3*	·
Clc1ccc(SCCn2cncn2)cc1	7.4	0.7	34.7	0.7	31.1	-0.00505
Cc1cccc(NC(=O)CN(c2ccc(C(C)C)cc2)S(=O)(=O)c2c(C)nn(C)c2C)n1	1.6	0	96.3*	0	96.9*	-3.17
O=C(O)C1CCCN1S(=O)(=O)c1ccc2ccccc2c1 (configuration not stated)	·	·	·	·	·	0.526
COc1ccccc1-c1nnc(NC(C)=O)s1	6.0	2.1*	-7.3	1.1	-109.5	1.12
COc1ccc(CCNC(=O)c2cnn3cccnc23)cc1OC	8.3	1.1	27.4	0.7	-7.1	0.0922
NC(=O)C1CCN(C(=O)C2CCN(S(=O)(=O)c3ccccc3)CC2)CC1	12.0	0.8	-12.2	1.1	17.3	-0.281
COc1[nH]c2ccc(F)cc2c1C(=O)OCC1CCN(CCNS(C)(=O)=O)CC1	·	·	·	·	·	-0.218
NC(=O)NC(=O)COC(=O)c1ccccc1Oc1ccccc1	·	1	14.9	0.9	0.2	0.657
CN(CCOc1ccccc1)S(=O)(=O)c1ccc2oc3ccccc3c2c1	16.2	1.6	52.2*	0.5	-62.2	-5.43*
O=S(=O)(c1cccs1)n1nnc2ccccc21	1.3	1.9	5.3	0.9	-86.9	0.595
Cc1ccc(Cn2c(NS(=O)(=O)c3ccccc3)nc3ccccc32)cc1	12.1	0.4	34.1	0.7	63.6*	-1.85
Cc1c(=O)n(OCc2ccccc2)c2ccccc2[n+]1[O-]	2.6	0.9	68.6*	0.3	13.1	-0.0405
Cc1onc(-c2ccccc2Cl)c1C(=O)Nc1ccccc1	0.8	·	·	·	·	0.0436
COc1ccc(CCNC(=O)N2c3ccccc3Sc3ccccc32)cc1	13.9	·	·	·	·	-5.92*
O=C(CC1Nc2ccccc2NC1=O)c1ccccc1 (configuration not stated)	73.3*	1	1.8	1	0.4	-0.954
CC1(C)CC(=O)C2=C(C1)Nc1ccccc1NC2c1ccc2c(c1)OCO2 (configuration not stated)	1.7	1	6.6	0.9	-0.4	-0.0393
Cc1ccccc1OCC(=O)NCCC(=O)O	2.5	0.9	-2.7	1	10.0	0.0828
O=C(OCc1ccc(Cl)cc1Cl)c1ccncc1	5.3	0.6	69.4*	0.3	43.7	-0.995
Cc1cccc(OCc2nnc(SCc3nc4ccccc4c(=O)[nH]3)o2)c1	10.2	0.5	54.5*	0.5	48.0	0.0991
CC(CC(C)C(=O)Nc1ccccc1C(C)(C)C)C(=O)O (configuration not stated)	4.0	·	·	·	·	0.017
Cc1ccc(S(=O)(=O)n2ccc(=O)[nH]2)cc1	·	·	·	·	·	0.0956
SMILES	Rev-RRE block	CYP2C9 activ	CYP2C19 inhib	CYP2C19 act	CYP2C9 inh	Cav3 T inh
COC(=O)[C@@H]1C[C@H]2CC[C@H](O)C[C@H]2N1Cc1ccc(-c2ccccc2)cc1	·	·	·	·	·	-1.11
COc1ccc(CCNC(=S)NC(=O)c2ccccc2)cc1OC	2.3	0.7	60.9*	0.4	28.1	-1.39
COc1ccc(C2C(=O)N(C3CCCCC3)CC(=O)N2C2CCCCC2)cc1 (configuration not stated)	8.9	0.5	31.1	0.7	52.7*	-0.542
O=C(Nc1nnc(-c2ccco2)s1)c1ccccc1	·	1.3	13.8	0.9	-28.0	-0.0668
COc1ccc2c(c1)[nH]c1c(=O)n(CCN(C)C)cnc12	-5.7	0.7	4.1	1	28.0	1.13
COc1ccc(CN2CCN(c3ccccn3)CC2)c(OC)c1	·	0.8	45.7	0.5	15.5	0.103
COc1ccc(S(=O)(=O)N2CCOC2CNC(=O)C(=O)NCCc2c[nH]c3ccccc23)cc1C (configuration not stated)	·	·	·	·	·	-3.47*
Cc1cccc(NC(=O)CS(=O)(=O)c2cn(C)c3ccccc23)c1	·	1.1	55.8*	0.4	-10.9	0.0589
O=C(Nc1ccc(F)cc1F)c1ccco1	3.0	0.9	-5.6	1.1	5.5	0.0777
COc1cccc(-c2nn3c(-c4ccccn4)nnc3s2)c1	6.0	0.6	51.9*	0.5	35.9	-0.266
Cc1sc(NC(=O)c2ccco2)c(CN2CCCCC2)c1C	·	0.9	1.9	1	11.0	-0.958
c1ccc(CN2CCN(c3nc4ccccc4c4ccccc34)CC2)cc1	13.3	0.1	28.5	0.7	91.7*	0.366
COCCCNc1c2c3c(cccc3[nH]c1=O)C(=O)c1ccccc1-2	141.1*[fluorescence artefact?]	0.4	40.1	0.6	60.7*	-11.6*
COc1ccc(NC(=O)NC2(C(=O)N3CCCCCC3)CCCCC2)cc1	4.8	0.4	29.3	0.7	60.4*	-0.347
CC(COc1cccc2ccccc12)CN1CCN(C)CC1 (configuration not stated)	·	1.3	42.7	0.6	-33.5	-1.8
CN1CCN(CCCNC(=O)c2cn(C)c3ccc(S(=O)(=O)N(C)C)cc3c2=O)CC1	0.3	1	0.9	1	3.7	-0.292
Cc1cc(C)c(S(=O)(=O)Nc2ccc3c4c(cccc24)CC3)c(C)c1	26.1	1.1	19.0	0.8	-6.1	-3.19
CCOC(=O)CNC(=O)CSc1nnc(-c2ccco2)n1Cc1ccco1	13.2	0.9	12.8	0.9	6.1	-0.939
O=C(CSc1nnc(-c2cccs2)n1-c1ccccc1)N1CCCc2ccccc21	4.3	0.1	48.7	0.5	85.3*	-0.905
